Calls of active or inactive are those of the source.
Legend:
[1] = system: Mus musculus; assay: Anticonvulsant activity in ip dosed albino CF1 mouse assessed as time of peak effect by maximal electroshock seizures test in presence of 50 miliamperes of electric current; assay type: functional
In short: (§1)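 Adult male albino CF-1 (Carworth Farms No. 1) mice dosed ip under NINDS ASP; MES test. Compounds with sufficient activity got a dose-response curve (4–6 doses, n = 8 per dose) at the time of peak effect (h, bracketed).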

[2] = system: Mus musculus; assay: Anticonvulsant activity in ip dosed albino CF1 mouse assessed as protection against subcutaneous metrazol-induced seizures; assay type: functional, organism-based
In short: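 Male albino CF-1 mice dosed ip under NINDS ASP; subcutaneous pentylenetetrazol (Metrazol) seizure threshold test.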

[3] = system: Rattus norvegicus; assay: Anticonvulsant activity in po dosed albino Sprague-Dawley rat assessed as protection against maximal electroshock-induced seizures in presence of 150 miliamperes of electric current; assay type: functional
In short: (§2)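 Adult male albino Sprague-Dawley rats dosed orally under NINDS ASP; MES test. ED50 in mg/kg, with time of testing noted in hours in brackets.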

[4] = Neurotoxicity in po dosed albino Sprague-Dawley rat; assay type: toxicity, organism-based; conditions: in vivo
In short: (§3)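 Adult male albino Sprague-Dawley rats given compound orally under NINDS ASP. Behavioral toxicity was scored by the positional sense test or the gait and stance test. TD50 in mg/kg, with time in hours bracketed.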

[5] = system: Mus musculus; assay: Neurotoxicity in ip dosed albino CF1 mouse assessed as time of peak effect by rotarod test; assay type: toxicity, organism-based; conditions: in vivo
[6] = system: Mus musculus; assay: Anticonvulsant activity in ip dosed albino CF1 mouse assessed as protection against maximal electroshock-induced seizures in presence of 50 miliamperes of electric current; assay type: functional; in short: as §1
[7] = system: Rattus norvegicus; assay: Behavioral toxicity in po dosed albino Sprague-Dawley rat assessed as time of peak effect; assay type: organism-based; conditions: in vivo; in short: as §3
[8] = Neurotoxicity in ip dosed albino CF1 mouse assessed as minimal motor coordination impairment by rotarod test; assay type: toxicity, organism-based; conditions: in vivo
[9] = system: Rattus norvegicus; assay: Anticonvulsant activity in po dosed albino Sprague-Dawley rat assessed as time of peak effect by maximal electroshock seizures test in presence of 150 miliamperes of electric current; assay type: functional; in short: as §2
[10] = organism: Mus musculus; assay: Protective index, ratio of TD50 for albino CF1 mouse by rotarod test to ED50 for albino CF1 mouse by maximal electroshock seizures test; assay type: functional
In short: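 Mouse protective index calculated as rotorod TD50 divided by MES ED50, both from ip dosing of male CF-1 mice at the NINDS ASP.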

[11] = organism: Rattus norvegicus; assay: Protective index, ratio of TD50 for albino Sprague-Dawley rat to ED50 for albino Sprague-Dawley rat by maximal electroshock seizures test; assay type: functional
In short: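 Rat protective index calculated as behavioral toxicity TD50 divided by MES ED50, both after oral dosing of male Sprague-Dawley rats at the NINDS ASP.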

[12] = system: Mus musculus; assay: Anticonvulsant activity in ip dosed NMRI mouse assessed as protection against maximal electroshock-induced seizures after 30 mins in presence of 50 miliamperes of electric current; assay type: functional; conditions: 0.5 h

Compound	Time [1] [h]	Activity [2]	ED50 [3] [mg/kg]	TD50 [4] [mg/kg]	Time [5] [h]	ED50 [6] [mg/kg]	Time [7] [h]	TD50 [8] [mg/kg]	Time [9] [h]	PI [10]	PI [11]	ED50 [12] [mg/kg]
CC(C)[C@@H](N)C(=O)OCc1ccccc1	0.5	inactive	> 30	> 30	0.5	> 300	0.25	> 300	0.25			
CCCC(=O)NCc1ccccc1				> 30	0.5			100				
CC(C)[C@@H](N)C(=O)NCC1CCCCC1	0.5	inactive	15	> 30	0.5	30	0.25	100	0.25			
CC(C)[C@@H](N)C(=O)NCCc1cccc(F)c1	0.25		38	> 500	0.25	20		67	0.5	3.4		
CC(C)[C@@H](N)CNCc1ccccc1	0.5	inactive	> 30	> 30	0.5	30	0.25	100	0.25			
CCC(C)C(=O)NCc1ccccc1 (racemic)	0.25	inactive	51	> 500	0.25	56		165	0.5	2.9	>9.8	
COC[C@@H](NC(C)=O)C(=O)NCc1ccccc1 [LACOSAMIDE]	0.5			> 500	0.25				2	6		
CCCC(CCC)C(=O)[O-].[Na+] [VALPROATE SODIUM]	0.5				0.25	270	0.5		0.5			
CC[C@@H](O)C(=O)NCc1ccccc1	0.5	inactive	> 30	> 30	0.5	100	0.25	100	0.25			
CC(C)[C@@H](N)C(=O)CCc1ccccc1.Cl		inactive				30		100				
CC(C)[C@@H](N)C(=O)NCc1ccccc1OC(F)(F)F	0.25	inactive	33	> 500	0.25	9.2		51	0.5	5.5	>15	
CC(C)[C@@H](N)C(=O)NCCc1ccc(F)cc1						10		30				
CCC1(c2ccccc2)C(=O)NC(=O)NC1=O [PHENOBARBITAL]	1		9.1		0.5	22	0.5		5	3	>100	
O=C1NC(=O)C(c2ccccc2)(c2ccccc2)N1 [PHENYTOIN]	2		30	> 3000	0.25				4			
CC(C)[C@@H](N)C(=O)Nc1ccccc1	0.5	inactive			0.5	30		> 30				
CC(C)[C@@H](N)C(=O)NCCc1ccccc1F	0.25			500	0.25	27		79	4	2.9	>25	
CC(C)[C@H](C(=O)NCc1ccccc1)N(C)C	0.5	inactive			0.5	30		100				
CN[C@@H](C(=O)NCc1ccccc1)C(C)C												25
CC(C)[C@@H](N)C(=O)NCCCCc1ccccc1	0.25	inactive	> 30	> 30	0.25	11	0.25	38	0.25	3.5		
CC(C)[C@@H](N)C(=S)NCc1ccccc1	0.5	inactive	< 30	> 30	0.5	30	0.25	30	0.5			
CC(=O)NC(C(=O)NCc1ccccc1)c1ccccc1 (racemic)						20						
CC(C)[C@@H](N)C(=O)NCc1cccc(OC(F)(F)F)c1	0.25	inactive	10	43	0.25	7.1	1	30	1	4.2	4.3	
CC[C@H](C)C(=O)NCc1ccccc1	0.5		> 30	> 30	0.5	100	0.25	300	0.25			
CC(C)[C@@H](N)C(=O)NCCCc1ccccc1	0.25	inactive	< 30	> 30	0.25	16	0.25	43	0.25	2.7		
CC(C)[C@@H](N)C(=O)NCCc1ccccc1	0.25	inactive	< 30	> 30	0.25	10	0.24	50	0.25	5		
